Active and inactive are the calls of the source. The calls are words filed in the database; no cut-off is given here. Peptide text beside a SMILES is read from it.
Columns and labels:
Assay type in all cases: functional, cell-based
HL-60 = experiment: (§1) Cytotoxicity against human HL60 cells after 72 hrs by MTS assay
In short: (§2)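 HL-60 (human leukemia) grown in RPMI-1640 with 20% FBS at 37 °C, 5% CO2. Seeded at 1 × 10^4 cells/well and left 24 h, then exposed to a range of sample concentrations for 72 h. MTS added for 2 h; absorbance read at 490 nm against a 690 nm reference.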

MGC-803 = experiment: Cytotoxicity against human MGC803 cells after 72 hrs by MTS assay; details: for IC50: MGC-803, 72 h
In short: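 Gastric MGC-803 line maintained in RPMI-1640 plus 10% FBS, 37 °C, 5% CO2. Cells seeded at 1 × 10^4/well, incubated 24 h, then given medium with varying sample concentrations for 72 h. After 2 h with MTS, absorbance taken at 490 nm (reference 690 nm).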

HepG2 = experiment: Cytotoxicity against human HepG2 cells after 72 hrs by MTS assay; details: for IC50: HepG2, 72 h
In short: (§3)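 HeLa (cervical) and HepG2 (hepatoma) cells kept in high-glucose DMEM with 10% FBS, 5% CO2, 37 °C. Plated at 1 × 10^4 cells/well for 24 h, then treated with graded sample concentrations for 72 h. Viability by MTS reduction over 2 h, measured at 490 nm with 690 nm reference.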

HeLa = experiment: Cytotoxicity against human HeLa cells after 72 hrs by MTS assay; in short: as §3
RPMI-8226 = experiment: Cytotoxicity against human RPMI8226 cells after 72 hrs by MTS assay; details: RPMI-8226, 72 h
[1] = as §1; details: HL-60, 72 h; in short: as §2

Compound: CC[C@H](C)[C@@H]1NC(=O)[C@H](Cc2ccccc2)NC(=O)[C@@H]2CCCN2C(=O)[C@H](Cc2ccccc2)NC(=O)[C@@H]2CCCN2C(=O)[C@@H]2CCCN2C(=O)[C@H](Cc2ccccc2)NC1=O (cyclo(FIFPPFP))
- inhibition (HL-60): inactive
- inhibition (MGC-803): inactive
- inhibition (HepG2): inactive
- inhibition (HeLa): inactive

Compound: CC[C@H](C)[C@@H]1NC(=O)[C@@H]2CCCN2C(=O)[C@H](Cc2ccccc2)NC(=O)[C@H](Cc2ccc(O)cc2)NC(=O)[C@H]([C@@H](C)CC)NC(=O)[C@@H]2CCCN2C(=O)[C@H](Cc2ccccc2)NC1=O (cyclo(FPIFPIY))
- inhibition (HL-60): inactive
- inhibition (MGC-803): inactive
- inhibition (HepG2): inactive
- inhibition (HeLa): inactive

Compound: CC[C@H](C)[C@@H]1NC(=O)[C@@H]2CCCN2C(=O)[C@H](CC(C)C)NC(=O)[C@@H]2CCCN2C(=O)[C@H](CC(C)C)NC(=O)[C@H](Cc2ccc(O)cc2)NC(=O)[C@H](Cc2ccccc2)NC1=O (cyclo(FYLPLPI))
- inhibition (HL-60): inactive
- inhibition (MGC-803): inactive
- inhibition (HepG2): inactive
- inhibition (HeLa): inactive

Compound: CC[C@H](C)[C@@H]1NC(=O)[C@H](C(C)C)NC(=O)[C@@H]2CCCN2C(=O)[C@H](Cc2c[nH]c3ccccc23)NC(=O)[C@H](CC(C)C)NC(=O)[C@@H]2CCCN2C(=O)[C@H]([C@@H](C)CC)NC(=O)[C@@H]2CCCN2C1=O (cyclo(IPIPLWPV))
- IC50 (RPMI-8226): 4.9 µM
- IC50 [1]: > 20 µM
- IC50 (MGC-803): 9.7 µM
- IC50 (HepG2): > 20 µM
- IC50 (HeLa): 17.3 µM

Compound: CC[C@H](C)[C@@H]1NC(=O)[C@H](C(C)C)NC(=O)[C@H](CC(N)=O)NC(=O)[C@@H]2CCCN2C(=O)[C@H](CC(C)C)NC(=O)[C@H](CC(C)C)NC(=O)[C@@H]2CCCN2C1=O (cyclo(IPLLPNV))
- inhibition (HL-60): inactive
- inhibition (MGC-803): inactive
- inhibition (HepG2): inactive
- inhibition (HeLa): inactive

Compound: COc1cccc2c1C(=O)c1c(O)c3c(c(O)c1C2=O)C[C@@](O)(C(=O)CO)C[C@@H]3O[C@H]1C[C@H](N)[C@H](O)[C@H](C)O1 [DOXORUBICIN]
- IC50 [1]: 0.2 µM
- IC50 (MGC-803): 0.1 µM
- IC50 (HepG2): 0.4 µM
- IC50 (HeLa): 0.5 µM

From ChEMBL document CHEMBL3352734, “Reniochalistatins A-E, cyclic peptides from the marine sponge Reniochalina stalagmitis” (J Nat Prod, 2014)
